Bioassay records (PubChem BioAssay)
Rows were chosen to be rich in hits. Some 1.9% of all compounds tested hit in one or more screens of this group.
Neddylation inh: cullin neddylation inhibition. P61081+Q13564. TR-FRET cullin neddylation, biochemical. inhibition, % at 25 µM. 360,000 compounds, 0.58% hits; in the data active means inhibition above about 36%
HIF activator: HIF pathway transcriptional activation; U2OS HRE-luciferase reporter, luminescence; normalized: DMSO 0%, desferrioxamine 100%; activation, % at 7.5 µM (by protocol); 300,000 compounds, 0.32% hits; AID 1910;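 active means mean activation of at least 10% of the iron chelator positive control signal, with at least half of replicates also reaching 10%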
FXN GAA850 act: activators of GAA850 frataxin (FXN) promoter | HEK293 lucGAA850 FXN promoter luciferase reporter, 24 h; percent of 10 µM SAHA response | activation, % at 6 µM | 360,000 compounds, 0.56% hits | AID 540364;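 active means activation above the average of all compounds screened plus 3 SD, cutoff fixed separately per campaign, cut at about 7.5% in these data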
proCasp7 act: counter-screen for procaspase-3 activators: activators of human procaspase-7 | P55210 | recombinant procaspase-7, Ac-DEVD-pNA absorbance 405 nm; D23A/D198A/D206A triple mutant, cannot self-cleave; scale: DMSO 0, 5 µM enzyme 100 | activation, % at 8.5 µM | 330,000 compounds, 0.093% hits;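 active means percent activation above the screen-wide mean plus 3 SD, cut at about 25% in these data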
Target sequence (P55210 whole entry D23A/D198A/D206A): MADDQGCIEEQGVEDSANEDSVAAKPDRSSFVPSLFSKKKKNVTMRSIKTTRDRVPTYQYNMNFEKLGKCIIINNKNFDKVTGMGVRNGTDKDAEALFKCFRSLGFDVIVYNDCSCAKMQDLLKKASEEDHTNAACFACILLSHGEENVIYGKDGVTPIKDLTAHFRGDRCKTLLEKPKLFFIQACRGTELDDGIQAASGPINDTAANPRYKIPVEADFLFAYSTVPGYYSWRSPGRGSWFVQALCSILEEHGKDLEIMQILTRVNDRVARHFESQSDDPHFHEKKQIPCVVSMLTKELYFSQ
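Replicates: singlicate. Assay system: Procaspase-7 triple mutant (PC-7 D3A). Signal: 405 nm absorbance of p-nitroaniline. Times: 1 h preincubation, 2 h reaction. Buffer or medium: Zinc-free HEPES pH 7.4 with 300 mM NaCl, 0.01% Triton X-100. Also added: DEVD-pNA substrate. Benchmarks: DMSO wells as 0%, DMSO with 5 µM added PC-7 as 100%.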
Calb FLC: C. albicans growth modulation with fluconazole. 300,000 compounds, 0.57% hits. growth inhibition, % (test concentration not listed). C. albicans CaCi-2 + fluconazole, Alamar Blue growth, 48 h;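 active means growth inhibition above about 58% in most replicates, limit read from the data, passing the limit was not always enough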;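 further: all wells also contain fluconazole at 8 µg/ml as a sub-toxic cotreatment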
proCasp3 act: activates human procaspase-3; P42574; recombinant procaspase-3 D3A, Ac-DEVD-pNA absorbance 405 nm; activation, % at 8.5 µM; 330,000 compounds, 0.11% hits; AID 463141;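 active means activation above the mean of all tested compounds plus 3 SD, cut at about 21% in these data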
Target sequence (P42574 whole entry D9A/D28A/D175A): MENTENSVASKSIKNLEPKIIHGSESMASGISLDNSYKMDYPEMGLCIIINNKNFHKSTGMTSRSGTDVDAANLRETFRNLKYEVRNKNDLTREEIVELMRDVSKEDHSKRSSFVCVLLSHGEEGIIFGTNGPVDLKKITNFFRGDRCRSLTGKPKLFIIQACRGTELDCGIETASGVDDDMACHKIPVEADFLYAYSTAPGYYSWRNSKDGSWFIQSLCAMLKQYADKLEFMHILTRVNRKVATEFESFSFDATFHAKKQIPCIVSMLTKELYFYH
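Assay system – Procaspase-3 D3A mutant, all three cleavage aspartates alanine · Controls – DMSO-only low control, 5 µM PC-3 D3A high control · Schedule – 1 h compound preincubation, 2 h substrate hydrolysis at 25 °C · Signal – 405 nm absorbance of p-nitroaniline, reads at 0 and 120 min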
GAA30 counter: activates GAA30 frataxin promoter, counter-screen for GAA850 activators. activation, % at 6 µM. shares compounds with FXN GAA850 act. HEK293 lucGAA30 FXN promoter luciferase, 24 h; DMSO = 0%, 5 µM ipriflavone = 100%. 1,900 compounds, 66% hits;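 active means mean activation above the mean of solvent-only control wells plus 3 SD, cut at about 22% in these data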;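 further: counterscreen of GAA850 promoter hits where activity marks nonselective or luminescence artifacts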
GAA850 confirm: GAA850 FXN promoter activation confirmation; shares compounds with FXN GAA850 act; HEK293 lucGAA850 FXN promoter luciferase reporter, 24 h; 100% = activation by SAHA; activation, % at 6 µM; 1,900 compounds, 86% hits;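 active means mean activation above a set limit taken from the primary screen, cut at about 8% in these data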
Each line names hits and unclear results; the compound was inactive in the other large screens (follow-up assays come after a bar, where shown).

COc1cc(C(=O)Nc2nc3ccccc3[nH]2)ccc1OC(F)F	FXN GAA850 act 9.6 | GAA30 counter 86 | GAA850 confirm 36
Nc1cc(Cl)cc2c1-c1ccc(Cl)cc1C2	none (no result: HIF activator, proCasp7 act, Calb FLC, proCasp3 act)
O=C(COc1ccccc1)Nc1ccccc1C(=O)NCc1ccco1	FXN GAA850 act 8.4 | GAA30 counter 40.9 | GAA850 confirm 16.0
CCc1nc2c(OCc3cccc(Cl)c3)cccn2c1N(C)C(=O)c1ccncc1	none (no result: HIF activator, proCasp7 act, Calb FLC, proCasp3 act)
O=[N+]([O-])c1ccc(-c2cn3ccccc3n2)cc1	FXN GAA850 act 9.2 | GAA30 counter 108 | GAA850 confirm 50
CCCCCn1nc(C(=O)N(CC)c2c(N)n(CCCC)c(=O)[nH]c2=O)c2ccccc2c1=O	none (no result: HIF activator, Calb FLC)
CCOc1ccc(-c2cn3ccccc3n2)cc1[N+](=O)[O-]	FXN GAA850 act 9.2 | GAA30 counter 121 | GAA850 confirm 40
COc1ccc([C@@H]2[C@@H]3C(=O)N(C(C)(C)C)C(=O)[C@@H]3[C@]3(CC(C)C)C(=O)N(c4cccc(Br)c4)C(=O)N23)cc1	FXN GAA850 act 17 | GAA30 counter 27 | GAA850 confirm 14
O=C(NCc1ccc2c(c1)OCO2)c1nc(S(=O)(=O)Cc2ccccc2)ncc1Cl	FXN GAA850 act 7.9 | GAA30 counter 38 | GAA850 confirm 70
CC1(C(=O)NCc2ccccc2)CN(S(C)(=O)=O)CC(=O)N1CCc1ccccc1F (stereo not drawn)	none (no result: HIF activator, FXN GAA850 act, proCasp7 act, Calb FLC, proCasp3 act)
COc1cc(C(=O)c2cc3c(cc2C)OCO3)cc(OC)c1OC	none (no result: HIF activator, FXN GAA850 act, proCasp7 act, Calb FLC, proCasp3 act)
CCCc1cc(C(=O)Nc2cccnc2Cl)no1	none
Cc1nnc(SC(C)C(=O)NC2CCCCC2)[nH]c1=O (stereo not drawn)	none (no result: HIF activator, proCasp7 act, Calb FLC, proCasp3 act)
CC(C)(C)n1nc(-c2ccc(F)cc2)c2c(N)ncnc21	FXN GAA850 act 12 | GAA30 counter 54 | GAA850 confirm 12
O=S(=O)(c1ccccc1)C(Br)S(=O)(=O)c1ccccc1	none (no result: HIF activator, proCasp7 act, Calb FLC, proCasp3 act)
COc1ccc(CN2C[C@@H](CO)O[C@@H](n3cnc4c(N5CCN(c6ccccc6)CC5)ncnc43)C2)cc1	none (no result: HIF activator, proCasp7 act, Calb FLC, proCasp3 act)
CN=C1NC(C)(C)C2CCC(C)(CC2)S1	none (no result: HIF activator, proCasp7 act, Calb FLC, proCasp3 act)
CC[C@@]12C(=O)N(c3ccc(OC)cc3)C(=O)N1[C@H](c1ccc(Cl)cc1)[C@@H]1C(=O)N(C3CCCCC3)C(=O)[C@@H]12	FXN GAA850 act 10.5 | GAA30 counter 30.3 | GAA850 confirm inactive
COc1ccc(CCNC(=O)C2(C)CCC(=O)N2Cc2ccc3c(c2)OCO3)cc1OC (stereo not drawn)	none
CCCCOc1ccc(-c2cn3ccccc3n2)cc1[N+](=O)[O-]	none
C=CCn1c(-c2cccs2)nc2nc3ccccc3nc21	FXN GAA850 act 8.1 (not shown: Neddylation inh) | GAA30 counter 80 | GAA850 confirm 24
CCn1c(O)c(/C=C2\C=Nc3ccccc32)sc1=Nc1ccccc1	FXN GAA850 act 13 | GAA30 counter 60 | GAA850 confirm 27
O=C(C=Cc1ccccc1O)c1ccccc1O	none (no result: HIF activator, proCasp7 act, Calb FLC, proCasp3 act)
COc1ccc(C(C)(O)c2nc(-c3ccoc3)cs2)cc1 (stereo not drawn)	none (no result: HIF activator, proCasp7 act, Calb FLC, proCasp3 act)
CCCCN([C@H](CO)C(C)C)S(=O)(=O)c1ccccc1Br	none (no result: HIF activator, Calb FLC)
O=C(Cn1ncc2c3ccccc3n(Cc3ccccc3F)c2c1=O)NCCCN1CCCC1=O	none
NC(=S)n1[nH]c(-c2ccc([N+](=O)[O-])cc2)c(N=Nc2ccccc2[N+](=O)[O-])c1=O	none (no result: HIF activator, proCasp7 act, Calb FLC, proCasp3 act)
Oc1ccc(/C=N\Nc2nncc(-c3ccccc3)n2)cc1	FXN GAA850 act 8.7 | GAA30 counter 40 | GAA850 confirm 18
O=c1c2ccccc2nc(-c2ccco2)n1Cc1ccccc1	FXN GAA850 act 8.2 | GAA30 counter 107 | GAA850 confirm 28
O=C(CSc1ccc2ccccc2c1)NCCc1ccc(O)c(O)c1	FXN GAA850 act 13 | GAA30 counter 43 | GAA850 confirm 13
O=C(N/N=C/c1cccc([N+](=O)[O-])c1)c1ccc2c(c1)OCCO2	FXN GAA850 act 8.9 | GAA30 counter 119.4 | GAA850 confirm 37.4
CCc1nc2ccc(C(=O)NCCc3ccccn3)cn2c1N(C)Cc1cccs1	none (no result: HIF activator, proCasp7 act, Calb FLC, proCasp3 act)
CCN1C(=O)[C@H]2[C@H]3CN=C(SCc4ccc(C#N)cc4)N3[C@@](C)(C(=O)OC)[C@H]2C1=O	none (no result: HIF activator, Calb FLC)
O=c1cc(-c2ccccc2Cl)oc2cccc(O)c12	none
Cc1cn([C@H]2C[C@H](O)[C@@H](CNCc3ccc(Oc4cc(-n5cccn5)ncn4)cc3)O2)c(=O)[nH]c1=O	none (no result: HIF activator, proCasp7 act, Calb FLC, proCasp3 act)
Cc1ccc2nc(SCC(=O)NCc3ccco3)c(C#N)cc2c1	FXN GAA850 act 8.3 | GAA30 counter 80 | GAA850 confirm 27
Cc1cccc(CSc2cccc3cccnc23)c1	FXN GAA850 act 24.6 | GAA30 counter inactive | GAA850 confirm inactive
Oc1csc(Cc2nc(-c3ccc(-c4ccccc4)cc3)cs2)n1	none
CC(C)Nc1ncnc2c1cnn2-c1ccccc1	none
COc1cc(OCc2ccc(C)cc2)ccc1CNC[C@H]1O[C@@H](n2cnc(C(N)=O)n2)[C@H](O)[C@@H]1O	none (no result: HIF activator, proCasp7 act, Calb FLC, proCasp3 act)
Cc1ccc(-c2nn(-c3ccccc3)cc2/C=N/NS(=O)(=O)c2ccccc2)cc1	FXN GAA850 act 8.4 (no result: HIF activator) | GAA30 counter 80.9 | GAA850 confirm 23.3
Cc1ccc(C(=O)NCc2ccccc2)c(F)c1F	none
CCCN1CCC2(CC1)C(C#N)=C(N)Oc1c2sc2nc(C)cc(C)c12	none
CC[C@]1(C(=O)OC)[C@H]2C(=O)N(Cc3ccccc3)C(=O)[C@H]2[C@H]2CN=C(SCC3CC3)N21	FXN GAA850 act 16.6 (no result: HIF activator, Calb FLC) | GAA30 counter 29.7 | GAA850 confirm 17.9
CCN(CC)CCNC(=O)c1nn(-c2ccc(Cl)cc2)c2c1CCc1cc(OC)ccc1-2	none (not shown: Neddylation inh, HIF activator, proCasp7 act, Calb FLC, proCasp3 act)
COc1ccc(C=NNC(=S)NN=Cc2ccc(OC)c(OC)c2)cc1OC	FXN GAA850 act 8.7 (no result: HIF activator, proCasp7 act, Calb FLC, proCasp3 act) | GAA30 counter 87 | GAA850 confirm 31
Cc1ccccc1C1=NC(C(F)(F)F)(C(F)(F)F)c2c(n(C)c(=O)n(C)c2=O)N1	none
COc1ccc(N(C(=O)c2snc(C(N)=O)c2N)C(C(=O)NC2CCCC2)c2ccc(F)cc2)c(OC)c1 (stereo not drawn)	none (not shown: Neddylation inh)
CC[C@]1(C(=O)OC)[C@H]2C(=O)N(Cc3ccccc3)C(=O)[C@H]2[C@H]2CN=C(SCc3ccc(C)cc3)N21	FXN GAA850 act 13.1 (no result: HIF activator, Calb FLC) | GAA30 counter 34.2 | GAA850 confirm 13.9
